Screening data deposited in PubChem by several laboratories.
An excerpt weighted towards active compounds, which were near 4.1% of everything screened.
Dynein transport: inhibitors of GR-EGFP nuclear translocation, primary screen, dynein cargo transport inhibitor project, imaging, high-content, 3617.4 mouse cells. test concentration mostly 20 µM; stimulated with dexamethasone, 1 µM; active compounds read low. z-score, hits read low. actives 0.47% (n = 220,000). AID 1381, 2008;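 active = plate z-score of nuclear minus cytoplasmic receptor signal below a set negative limit, without overly bright fluorescence or cell loss, cut at about -3.5 in these data, passing the limit was not always enough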;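 also: z-score of nuclear minus cytoplasmic ring GR-EGFP intensity difference per well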
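medium = tetracycline-free induction medium containing charcoal-stripped FBS | probe or stimulus = dexamethasone, 1.0 µM final | timing = 48 h induction, then 1 h compound, then 30 min agonist, 37 °C | detection = automated 10x imaging of fixed Hoechst-stained cells | read-out basis = nuclear versus cytoplasmic GR-EGFP signal, averaged per well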
Cl transport mod: KCC2 cotransporter modulators, thallium flux, primary screen, cell-based, HEK293 KCC2, FluoZin-2 fluorescence, MLSMR; Solute carrier family 12 member 5 (Homo sapiens), Q9H2X9; KCC2 cells, thallium flux FluoZin-2 fluorescence; B-score of Tl+ flux slope (higher = more flux/activation; lower = inhibition) at 10 µM; actives 2.2% (n = 190,000);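 active = thallium flux slope and its plate-corrected score both differing from the plate sample mean at a set confidence after two filtering rounds, in either direction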;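 also: slope of fluorescence scaled to starting intensity during 10 to 20 s after thallium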
Target sequence (Q9H2X9 whole entry, looked up): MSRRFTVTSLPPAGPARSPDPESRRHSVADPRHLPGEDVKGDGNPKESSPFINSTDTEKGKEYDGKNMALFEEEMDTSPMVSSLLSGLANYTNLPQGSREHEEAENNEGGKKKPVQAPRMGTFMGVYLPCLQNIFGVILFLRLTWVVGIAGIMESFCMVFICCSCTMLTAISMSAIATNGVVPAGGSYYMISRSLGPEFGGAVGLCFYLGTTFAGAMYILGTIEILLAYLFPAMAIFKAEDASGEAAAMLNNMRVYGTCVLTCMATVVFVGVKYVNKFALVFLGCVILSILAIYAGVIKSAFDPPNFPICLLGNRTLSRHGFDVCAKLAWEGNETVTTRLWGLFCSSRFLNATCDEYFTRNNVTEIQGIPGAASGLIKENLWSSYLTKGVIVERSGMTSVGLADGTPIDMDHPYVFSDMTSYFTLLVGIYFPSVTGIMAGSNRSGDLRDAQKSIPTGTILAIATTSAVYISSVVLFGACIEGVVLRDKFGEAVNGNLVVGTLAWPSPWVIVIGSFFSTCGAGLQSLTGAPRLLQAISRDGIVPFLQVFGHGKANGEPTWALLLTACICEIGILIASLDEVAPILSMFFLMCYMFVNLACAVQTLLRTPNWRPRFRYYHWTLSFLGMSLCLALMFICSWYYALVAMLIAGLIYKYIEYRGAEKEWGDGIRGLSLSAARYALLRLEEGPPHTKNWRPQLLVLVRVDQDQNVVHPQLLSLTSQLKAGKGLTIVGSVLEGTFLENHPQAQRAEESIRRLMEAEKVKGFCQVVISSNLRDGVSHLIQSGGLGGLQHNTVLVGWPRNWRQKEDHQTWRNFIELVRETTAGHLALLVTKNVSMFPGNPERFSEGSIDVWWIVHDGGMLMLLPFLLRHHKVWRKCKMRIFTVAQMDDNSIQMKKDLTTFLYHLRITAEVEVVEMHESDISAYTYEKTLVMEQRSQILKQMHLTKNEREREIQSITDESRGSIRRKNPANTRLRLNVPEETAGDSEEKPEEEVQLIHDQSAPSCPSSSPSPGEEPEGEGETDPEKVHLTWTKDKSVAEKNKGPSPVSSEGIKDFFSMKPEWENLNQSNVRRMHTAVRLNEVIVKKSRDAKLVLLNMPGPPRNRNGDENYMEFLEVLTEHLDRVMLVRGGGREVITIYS
DTT redox prof: compounds producing H2O2 with reducing agent – biochemical, NIH compound library profiling, artefact control for MLSCN library redox annotation, primary screen. activation, % at 10 µM. DTT-dependent redox cycling H2O2, phenol red/HRP absorbance; 100% = 100 µM peroxide control, 0% = buffer. actives 0.03% (n = 200,000);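 active = activation of at least 50% relative to the plate's high and low controls in the primary single-dose screen; inactive = activation below 50%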;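 also: compound incubated with DTT at 0.8 mM final as the reducing agent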
ROMK primary: ROMK potassium channel modulators, primary screen, cell-based, thallium flux, MLSMR library; ATP-sensitive inward rectifier potassium channel 1 (Homo sapiens), P48048; Tet-inducible ROMK, thallium flux fluorescence; actives lie on both sides; B-score at 10 µM; actives 2% (n = 130,000);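 active = signal ratio slope over the read window, or its plate-corrected B-score, at least 3 SD from the plate mean, either direction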;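 also: B-score of the F/F0 ratio slope over 7 to 12 s after thallium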
Autophagy mod: autophagy modulators in MEF cells, primary screen, imaging, high-content, MEF GFP-LC3; calls only at 10 µM (by protocol); MEF GFP-LC3 puncta imaging; test concentration mostly 10 µM; actives 0.98% (n = 190,000);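 active = percentage of spot-positive cells more than 3 SD above its plate mean, without a fluorescence outlier flag or 80% toxicity; inconclusive = no clear call, values can overlap the other calls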;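 also: spot-positive cell cutoff set from DMSO-treated cells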
ROMK hit retest: ROMK channel modulator hit retest, confirmation, cell-based, thallium flux, duplicate, resupplied hits | shares compounds with ROMK primary | fluorescence ratio; active compounds read low | normalized thallium flux (F/F0 slope) at 10 µM | actives 54% (n = 3,000);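 active = Flux at 10 µM at least 3 SD below or above vehicle control mean in one or both replicates; inconclusive = no clear call, values can overlap the other calls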
Active calls of the source: *; i = inactive; ? = inconclusive; · = no result shown; + = active, no number.

SMILES	Dynein transport	Cl transport mod	DTT redox prof	ROMK primary	Autophagy mod	ROMK hit retest
Cn1cnc([N+](=O)[O-])c1NC(C)(C)C	0.9	-0.69	0	0.52	i	·
Cc1sc2ncn(/N=C/c3ccco3)c(=O)c2c1C	1.7	-0.37	·	·	·	·
O=C(CSc1nccc(=O)[nH]1)N1CCCc2ccccc21	-1.2	0.054	3	·	i	·
O=c1c2ccccc2nc(-c2ccccc2Cl)n1O	-0.41	1.8	0	2.8*	i	0.071
Fc1ccc(COc2ccc(Br)cc2CNCc2ccncc2)cc1	-0.24	·	-5	-2.7*	i	0.063*
Cc1ccccc1Cn1nc(C)c(NC(=O)/C=C/c2cnn(C)c2)c1C	0.54	·	0	3.2*	i	0.085
N#Cc1ccccc1Cn1c(=O)n(CCCC(=O)NCc2ccc3c(c2)OCO3)c(=O)c2ccccc21	2.2	0.69	1	3.6*	i	0.086
COc1cccc(-c2nn(C)c3sc(C(=O)NCc4ccccn4)cc23)c1	1.2	-1.3	-1	·	i	0.074
Cn1cnc(NCc2ccccc2)c1[N+](=O)[O-]	0.12	-0.5	·	·	·	·
C=CCn1c(=O)/c(=C/c2ccc(O)cc2)s/c1=C(/C#N)c1nnc2n1CCCCC2	-0.042	·	2	-1.1*	i	0.053*
COc1ccc(Cl)cc1NC(=O)CN(C)CC(=O)Nc1ccccc1N1CCOCC1	1.1	0.69	-2	5.1*	i	?
COc1cc(CO)ccc1Oc1nc2ccccc2n2cnnc12	-0.48	0.76	·	·	·	·
CC1=CC2=NC(=O)/C(=C\c3cc(C)n(-c4cccc(Cl)c4)c3C)C(=N)N2O1	0.75	-0.056	0	-0.51	i	·
COc1ccc(OC)c(C2C(C(=O)c3ccccc3)=C(C)Nc3nc4ccccc4n32)c1 (stereo unspecified)	3.4	0.014	1	2.5*	i	0.068*
O=C1c2oc3ccc(F)cc3c(=O)c2C(c2cccc(O)c2)N1CCCN1CCOCC1 (stereo unspecified)	-0.13	1.4	0	-2.3*	i	0.075
C/C(=N/NC(=O)CNC(=O)c1ccccn1)c1cccc([N+](=O)[O-])c1	-0.56	·	-1	-0.14	i	·
Cc1cccc(C)c1NC(=S)N/N=C/c1c(Cl)cccc1Cl	-0.85	0.84	-1	1.4	i	·
COC(=O)c1ccc(/C=C(\C#N)C(=O)NC(C)c2ccccc2)cc1 (stereo unspecified)	-0.64	0.27	0	·	?	0.049*
Cc1cc(C)nc(SCc2nnc(SCC(=O)Nc3ccc(Cl)c(C(F)(F)F)c3)o2)n1	0.28	-0.33	0	-3.9*	i	0.064*
CCc1cccc(NC(=O)c2cc(OC)c(OC)c(OC)c2)c1	-0.084	·	-1	1.3*	i	0.077
Cc1ccc2oc(=O)n(CCOc3ccccc3)c2c1	0.77	-0.55	0	-3.5*	i	0.057*
CC1CCCN(c2nc3nonc3nc2Nc2ccccc2F)C1 (stereo unspecified)	2.1	0.8	0	-1.6	i	·
O=C(/C=C/c1ccc([N+](=O)[O-])cc1)NCCSc1ccccc1	-0.14	·	-2	·	i	?
O=C(NC1CCCCCC1)C1CCCN(S(=O)(=O)c2cccs2)C1 (stereo unspecified)	-0.24	-1.8	2	·	i	?
N#Cc1cnc(NOCc2ccc(Cl)cc2)nc1	-0.47	-0.036	0	-9.5*	i	0.074
SMILES	Dynein transport	Cl transport mod	DTT redox prof	ROMK primary	Autophagy mod	ROMK hit retest
Cc1cc(C)nc(N/N=C/c2ccccc2OCc2ccc([N+](=O)[O-])cc2)n1	0.077	-0.11	0	-0.03	i	·
Cc1cc(NC(=O)CSc2nc3ccccc3c(=O)n2C2CCCC2)no1	-0.34	0.37	0	2.9*	i	?
COCCNC(=O)CSC1=N/C(=C/c2ccc(Cl)c(Cl)c2)C(=O)N1c1ccccc1F	0.38	-0.52	0	·	i	0.077
O=C(NCC1CCCO1)c1cc(-c2ccco2)nc2ccccc12 (stereo unspecified)	-0.54	0.38	2	-0.77	i	·
CC(NC(=O)CCN1N=C(c2ccccc2)CCC1=O)c1ccc2c(c1)OCCO2 (stereo unspecified)	0.88	·	-1	-1.2	i	·
COc1ccc(N(CC(=O)N2CCN(c3ccccc3)CC2)S(=O)(=O)c2c(C)noc2C)cc1	-0.029	·	-1	·	i	·
COc1ccc(-c2csc(NC(=O)/C(N=Nc3ccccc3)=C(\C)O)n2)cc1	1.9	·	9	0.0093	i	·
COc1ccccc1N(CC(=O)N(c1ccccc1)C(C)C)S(=O)(=O)c1cccs1	-0.17	-0.98	0	-2.3	i	·
COc1cc(C(=O)NNC(=S)NC(=O)/C=C/c2ccccc2)cc(OC)c1OC	1.1	1.1	·	·	·	·
O=C(CN1C(=O)CC(c2ccccc2)S(=O)(=O)c2ccccc21)N1CCCC1 (stereo unspecified)	0.57	0.92	0	-0.038	i	·
CCCC(=O)N1CCN(c2nc(CC(C)C)c3c(c2C#N)CCC3)CC1	-0.78	·	0	-4.2*	i	0.066*
COc1ccccc1NC(=O)c1sc2nc(Cc3ccccc3)cc(C(F)(F)F)c2c1N	0.48	0.27	1	-5.5*	+	0.048*
CC1(C)C2CCC1(CS(=O)(=O)N1CCCc3ccccc31)C(=O)C2 (stereo unspecified)	-0.16	0.44	1	-3.4*	i	0.07
Cc1cc(Cl)c(S(=O)(=O)N2CCN(c3ccc(F)cc3)CC2)cc1OCC(=O)NC1CCCCC1	0.74	-0.74	2	-4.3*	i	0.063*
Cc1ccc(C(=O)N/C(=C\c2ccccc2)C(=O)OCc2ccccc2)cc1	0.51	-1.8	0	·	i	·
CC(=O)O/N=C1\C(=O)N(Cc2ccc(C)cc2)c2ccccc21	1.7	-0.34	0	-5.2*	i	0.063*
Cc1ccccc1N1C(=S)NC2c3ccccc3OC1(C)C2C(=O)N(C)C (stereo unspecified)	0.49	0.3	-1	-6.8*	i	0.055*
CCc1ccc(CNC(=O)c2cc3c(C)nc4ccccc4c3o2)cc1	-0.23	-0.048	-1	·	·	0.071
COc1ccc(/C=C/C(=O)Nc2cccc(F)c2)cc1S(=O)(=O)N1CCOCC1	-0.014	-0.19	-1	-0.86	i	0.064*
CCC(c1nnnn1C(C)(C)CC)N(CCN1CCOCC1)Cc1cc2cc(C)ccc2[nH]c1=O (stereo unspecified)	-0.79	0.27	-1	-4.8*	i	?
CC1(c2ccccc2)CC(C)(C)N(C(=O)C2CCCO2)c2ccccc21 (stereo unspecified)	0.38	-0.31	0	-3.6*	i	0.058*
